# Laboratory results from ChEMBL document CHEMBL4130626, “α-Arylidene Diacylglycerol-Lactones (DAG-Lactones) as Selective Ras Guanine-Releasing Protein 3 (RasGRP3) Ligands” (J Med Chem, 2018).
# Key:
# Homo sapiens [1] = species: Homo sapiens; test: Selectivity ratio of EC50 for PKCdelta (unknown origin) expressed in HEK293 cells harboring GFP-tagged RasGRP1 to EC50 for GFP-tagged RasGRP1 (unknown origin) expressed in HEK293 cells assessed as ERK1/2 phosphorylation; format: cell-based
# Homo sapiens [2] = species: Homo sapiens; test: Selectivity ratio of EC50 for PKCdelta (unknown origin) expressed in human LNCAP cells harboring GFP-tagged RasGRP1 to EC50 for GFP-tagged RasGRP1 (unknown origin) expressed in human LNCAP cells assessed as ERK1/2 phosphorylation; format: cell-based
# [3] = target: T1, Protein kinase C epsilon type (Homo sapiens, UniProt Q02156); test: Displacement of [3H]PDBu from full length recombinant human PKCepsilon expressed in baculovirus expression system after 5 mins by scintillation counting
# T1 sequence (Q02156 whole entry): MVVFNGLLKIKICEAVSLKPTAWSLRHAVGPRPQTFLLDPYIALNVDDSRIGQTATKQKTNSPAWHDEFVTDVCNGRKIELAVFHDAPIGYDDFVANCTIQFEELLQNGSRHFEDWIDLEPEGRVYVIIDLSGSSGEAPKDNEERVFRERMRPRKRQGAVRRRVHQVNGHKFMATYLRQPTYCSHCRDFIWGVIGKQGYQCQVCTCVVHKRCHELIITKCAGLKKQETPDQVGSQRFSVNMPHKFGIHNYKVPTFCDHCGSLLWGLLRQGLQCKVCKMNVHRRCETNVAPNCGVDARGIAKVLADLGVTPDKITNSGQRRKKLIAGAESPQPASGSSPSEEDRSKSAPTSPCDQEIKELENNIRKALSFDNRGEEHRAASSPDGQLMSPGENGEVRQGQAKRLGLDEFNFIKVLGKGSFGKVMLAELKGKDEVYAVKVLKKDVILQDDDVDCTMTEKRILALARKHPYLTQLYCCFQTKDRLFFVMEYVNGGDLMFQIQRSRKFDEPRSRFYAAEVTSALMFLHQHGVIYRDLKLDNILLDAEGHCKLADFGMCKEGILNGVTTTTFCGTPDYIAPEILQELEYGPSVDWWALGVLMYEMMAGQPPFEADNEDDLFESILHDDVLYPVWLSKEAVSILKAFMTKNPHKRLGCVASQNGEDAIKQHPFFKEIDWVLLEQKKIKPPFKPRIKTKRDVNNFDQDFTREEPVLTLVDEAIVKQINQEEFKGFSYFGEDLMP
# Procedure, shortened: (§1)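 Competition of [3H]PDBu binding by polyethylene glycol precipitation, with 100 µg/ml phosphatidylserine and ≤0.003% Triton X-100, 5 min at 37 °C. Proteins: full-length purified human PKCα, PKCε; full-length RasGRP1; MBP-RasGRP3 from E. coli BL21(DE3) induced with 0.3 mM IPTG 6 h at room temperature. Ki mean ± SEM of ≥2 experiments, triplicate points.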
# Homo sapiens [4] = species: Homo sapiens; test: Selectivity ratio of EC50 for PKCdelta (unknown origin) expressed in human LNCAP cells harboring GFP-tagged RasGRP1 to EC50 for GFP-tagged RasGRP1 (unknown origin) expressed in human LNCAP cells; format: cell-based
# [5] = target: Protein kinase C alpha type (Homo sapiens, UniProt P17252); test: Displacement of [3H]PDBu from full length recombinant human PKCalpha expressed in baculovirus expression system after 5 mins by scintillation counting; procedure, shortened: as §1
# Homo sapiens [6] = species: Homo sapiens; test: Selectivity ratio of EC50 for PKCdelta (unknown origin) expressed in HEK293 cells harboring GFP-tagged RasGRP3 to EC50 for GFP-tagged RasGRP3 (unknown origin) expressed in HEK293 cells assessed as ERK1/2 phosphorylation; format: cell-based
# Homo sapiens [7] = species: Homo sapiens; test: Selectivity ratio of EC50 for PKCdelta (unknown origin) expressed in human LNCAP cells harboring GFP-tagged RasGRP3 to EC50 for GFP-tagged RasGRP3 (unknown origin) expressed in human LNCAP cells assessed as ERK1/2 phosphorylation; format: cell-based
# [8] = target: T2, Protein kinase C delta type (Homo sapiens, UniProt Q05655); test: Activation of PKCdelta (unknown origin) expressed in human LNCAP cells harboring GFP-tagged RasGRP3 assessed as phosphorylation at ser299 residues after 30 mins by immunoblot method; format: cell-based
# T2 sequence (Q05655 whole entry): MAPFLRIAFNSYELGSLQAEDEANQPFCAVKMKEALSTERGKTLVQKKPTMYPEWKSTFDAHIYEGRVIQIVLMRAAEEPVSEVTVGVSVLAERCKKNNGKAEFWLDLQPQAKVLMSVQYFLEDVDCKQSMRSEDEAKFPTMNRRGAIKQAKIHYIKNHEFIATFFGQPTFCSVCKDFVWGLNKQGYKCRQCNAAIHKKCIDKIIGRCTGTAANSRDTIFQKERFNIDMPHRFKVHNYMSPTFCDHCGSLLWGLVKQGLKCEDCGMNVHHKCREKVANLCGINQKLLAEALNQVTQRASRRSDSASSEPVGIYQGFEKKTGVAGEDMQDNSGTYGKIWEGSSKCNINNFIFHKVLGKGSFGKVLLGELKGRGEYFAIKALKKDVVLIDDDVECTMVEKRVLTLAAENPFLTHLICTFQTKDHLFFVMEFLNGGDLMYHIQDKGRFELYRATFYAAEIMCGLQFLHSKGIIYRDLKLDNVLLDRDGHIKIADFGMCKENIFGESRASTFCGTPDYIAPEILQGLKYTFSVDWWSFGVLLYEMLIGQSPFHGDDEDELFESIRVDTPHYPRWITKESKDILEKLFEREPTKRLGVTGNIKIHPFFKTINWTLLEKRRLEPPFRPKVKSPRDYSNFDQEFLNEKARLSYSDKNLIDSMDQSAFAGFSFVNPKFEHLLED
# Procedure, shortened: (§2)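 PKCδ activation read as phospho-S299 on western blots of lysates (50 µg protein, 10% SDS-PAGE, milk blocking, anti-PKCδS299 overnight). Cells: GFP-RasGRP1/3-transfected HEK293 or LNCaP, or Ramos, treated 30 min at 37 °C with half-log doses (maximum 10 µM), 1000 nM PMA or DMSO. Scanned intensities normalized to 1000 nM PMA; EC50 mean ± SEM, n = 3; values above 10 µM extrapolated.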
# [9] = target: T3, Ras guanyl-releasing protein 3 (Homo sapiens, UniProt Q8IV61); test: Activation of RasGRP3 in human Ramos cells assessed as ERK1/2 phosphorylation after 30 mins by immunoblot method; format: cell-based
# T3 sequence (Q8IV61 whole entry): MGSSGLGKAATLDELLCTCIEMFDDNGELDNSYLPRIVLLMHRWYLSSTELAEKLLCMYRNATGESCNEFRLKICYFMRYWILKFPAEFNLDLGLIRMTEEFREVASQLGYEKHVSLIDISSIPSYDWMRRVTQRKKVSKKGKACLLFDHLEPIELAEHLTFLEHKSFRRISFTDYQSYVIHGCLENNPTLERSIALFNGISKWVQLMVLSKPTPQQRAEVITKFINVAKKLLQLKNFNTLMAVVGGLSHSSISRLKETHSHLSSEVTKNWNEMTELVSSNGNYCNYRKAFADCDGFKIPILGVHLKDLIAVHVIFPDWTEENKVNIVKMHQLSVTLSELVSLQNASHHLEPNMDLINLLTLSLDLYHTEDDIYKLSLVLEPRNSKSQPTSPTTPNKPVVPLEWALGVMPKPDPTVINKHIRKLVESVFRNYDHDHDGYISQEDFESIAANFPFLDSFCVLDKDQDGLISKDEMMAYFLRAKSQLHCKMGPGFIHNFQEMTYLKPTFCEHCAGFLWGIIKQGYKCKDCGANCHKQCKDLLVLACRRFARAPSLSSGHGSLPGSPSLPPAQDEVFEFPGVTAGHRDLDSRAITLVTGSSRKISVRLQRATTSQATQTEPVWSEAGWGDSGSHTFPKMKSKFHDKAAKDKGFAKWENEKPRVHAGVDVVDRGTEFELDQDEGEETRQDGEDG
# Procedure, shortened: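 Cells expressing GFP-RasGRP1/3 (HEK293 or LNCaP, 48 h after plating, transfected; expression checked by fluorescence 24-48 h later) or Ramos with endogenous RasGRP3 treated with half-log increasing concentrations (max 10 µM), 1000 nM PMA or DMSO, 37 °C, 30 min, 5% CO2. RasGTP by Raf1 RBD bead pulldown and anti-Pan-Ras immunoblot; pERK by western blot. Band intensities normalized to 1000 nM PMA; EC50 from n = 3.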
# Homo sapiens [10] = species: Homo sapiens; test: Selectivity ratio of EC50 for PKCdelta (unknown origin) expressed in human LNCAP cells harboring GFP-tagged RasGRP3 to EC50 for GFP-tagged RasGRP3 (unknown origin) expressed in human LNCAP cells; format: cell-based
# [11] = target: T2, Protein kinase C delta type; test: Activation of PKCdelta (unknown origin) expressed in human LNCAP cells harboring GFP-tagged RasGRP1 assessed as phosphorylation at ser299 residues after 30 mins by immunoblot method; format: cell-based; procedure, shortened: as §2
compound,measurement,setting,value
Cn1cc(/C=C2\CC(CO)(COC(=O)C(C)(C)C)OC2=O)c2ccccc21 (stereo unspecified),Ratio EC50,Homo sapiens [1],2.6
same,Ratio EC50,Homo sapiens [2],2.2
same,Ki,[3],78.9 nM
same,Ratio EC50,Homo sapiens [4],8.3
same,Ki,[5],127 nM
same,Ratio EC50,Homo sapiens [6],3.6
same,Ratio EC50,Homo sapiens [7],2.8
same,EC50,[8],8.28 µM
same,EC50,[9],6.09 µM
same,Ratio EC50,Homo sapiens [10],12.9
same,EC50,[11],8.03 µM
